# Source: ChEMBL document CHEMBL2321765 (J Med Chem, 2013)
# The source made the active and inactive calls. The calls are words filed in the database; no cut-off is given here.
# Key:
# [1] = test system: GTL 16; assay: Antitumor activity against human GTL16 cells expressing c-MET xenografted in CD1 nu/nu mouse assessed as tumor growth inhibition at 100 mg/kg, po qd for 21 days; assay type: functional, organism-based; set-up: dose 100 mg/kg
# [2] = target: T1, Tyrosine-protein kinase Mer (Homo sapiens) (UniProt Q12866); assay: Inhibition of MER (unknown origin) relative to control; conditions: concentration not given here
# T1 sequence (whole entry): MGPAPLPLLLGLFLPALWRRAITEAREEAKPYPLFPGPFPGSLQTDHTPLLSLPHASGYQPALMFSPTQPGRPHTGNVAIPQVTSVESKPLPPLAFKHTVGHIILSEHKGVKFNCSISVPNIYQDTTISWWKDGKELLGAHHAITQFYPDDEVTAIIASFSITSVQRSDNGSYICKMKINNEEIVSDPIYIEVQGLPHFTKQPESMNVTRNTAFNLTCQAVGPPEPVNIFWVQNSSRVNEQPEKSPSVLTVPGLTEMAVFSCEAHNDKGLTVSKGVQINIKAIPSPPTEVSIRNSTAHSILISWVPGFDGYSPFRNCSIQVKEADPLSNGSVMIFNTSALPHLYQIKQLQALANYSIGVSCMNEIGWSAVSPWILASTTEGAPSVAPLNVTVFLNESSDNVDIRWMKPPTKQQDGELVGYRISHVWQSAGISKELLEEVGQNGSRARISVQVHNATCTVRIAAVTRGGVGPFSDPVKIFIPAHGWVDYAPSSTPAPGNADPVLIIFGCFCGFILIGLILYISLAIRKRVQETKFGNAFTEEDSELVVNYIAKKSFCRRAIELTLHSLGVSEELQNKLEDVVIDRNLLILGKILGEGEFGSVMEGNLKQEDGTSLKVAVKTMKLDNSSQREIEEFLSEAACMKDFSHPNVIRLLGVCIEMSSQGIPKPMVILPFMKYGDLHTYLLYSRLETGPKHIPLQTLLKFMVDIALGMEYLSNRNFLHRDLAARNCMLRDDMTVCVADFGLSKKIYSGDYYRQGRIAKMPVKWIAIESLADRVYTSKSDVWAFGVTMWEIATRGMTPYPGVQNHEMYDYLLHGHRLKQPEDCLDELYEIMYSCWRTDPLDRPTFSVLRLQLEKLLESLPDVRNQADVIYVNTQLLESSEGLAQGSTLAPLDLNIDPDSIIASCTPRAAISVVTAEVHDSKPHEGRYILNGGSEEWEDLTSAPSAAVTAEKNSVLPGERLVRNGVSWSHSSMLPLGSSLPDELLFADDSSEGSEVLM
# Procedure, shortened: (§1)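 Kinase selectivity was assessed at a 10 μM or 0.1 μM test concentration, as footnoted per entry.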
# [3] = test system: Mus musculus; assay: In vivo inhibition of c-MET phosphorylation at tyrosine Y1349 in human GTL16 cells xenografted in po dosed mouse after 8 hrs by Western blotting analysis; assay type: functional, organism-based; conditions: GTL 16, 8 h
# [4] = Half life in rat; assay type: ADME, organism-based; conditions: in vivo
# [5] = Oral bioavailability in dog; assay type: ADME, organism-based, Canis lupus familiaris; conditions: in vivo
# [6] = target: T2, Cytochrome P450 3A4 (Homo sapiens, UniProt P08684); assay: Time dependent inhibition of CYP3A4 in human liver microsomes using testosterone as substrate up to 100 uM by LC-MS-MS analysis; assay type: ADME, Microsome
# Procedure, shortened: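 For inactivation kinetics, CYP3A4 testosterone 6β-hydroxylation was quantified by LC-MS/MS as the area ratio of 6β-OH testosterone to the cortisone internal standard. Ki and kinact were obtained by nonlinear regression.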
# [7] = Antitumor activity against human GTL16 cells expressing c-MET xenografted in CD1 nu/nu mouse assessed as tumor growth inhibition at 10 mg/kg, po bid for 21 days relative to control; assay type: functional; conditions: GTL 16, 504 h, read-out: TGI
# Procedure, shortened: (§2)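 Mice carrying GTL-16 tumours received the compound orally; tumour growth was compared with the vehicle-treated group by two-way repeated measures ANOVA.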
# [8] = target: T3, CYP3A4 (Homo sapiens, UniProt P08684); assay: Inhibition of CYP3A4 in human liver microsomes using testosterone as substrate at 10 uM by LC-MS-MS analysis relative to control; assay type: ADME, Microsome; conditions: probe testosterone
# [9] = Antitumor activity against human GTL16 cells expressing c-MET xenografted in CD1 nu/nu mouse assessed as tumor growth inhibition at 30 mg/kg, po bid for 21 days relative to control; assay type: functional; conditions: GTL 16, 504 h, read-out: TGI; procedure, shortened: as §2
# [10] = target: T4, Macrophage-stimulating protein receptor (Homo sapiens, UniProt Q04912); conditions: 1 uM
# [11] = Antitumor activity against human GTL16 cells expressing c-MET xenografted in CD1 nu/nu mouse assessed as tumor growth inhibition at 100 mg/kg, po bid for 21 days relative to control; assay type: functional; conditions: GTL 16, 504 h, read-out: TGI; procedure, shortened: as §2
# [12] = target: Cytochrome P450 2D6 (Homo sapiens, UniProt P10635); assay: Inhibition of CYP2D6 (unknown origin); assay type: ADME
# [13] = target: Cytochrome P450 2C9 (Homo sapiens, UniProt P11712); assay: Inhibition of CYP2C9 (unknown origin); assay type: ADME
# [14] = test system: Mus musculus; assay: In vivo inhibition of c-MET phosphorylation at tyrosine Y1349 in human GTL16 cells xenografted in mouse at 100 mg/kg, po after 1 hr by Western blotting analysis; assay type: functional, organism-based; set-up: dose 100 mg/kg
# Procedure, shortened: (§3)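 Mice carrying GTL-16 xenografts received a single oral dose of 10, 30, 100 or 400 mg/kg and were euthanized 1 h after dosing. Phospho-c-Met (Y1349) and total c-Met in the tumours were measured by quantitative Western blotting. Plasma total drug was also measured, and in vivo IC50 was deduced from the relationship between plasma level and tumour pY1349.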
# [15] = test system: GTL 16; assay: Antitumor activity against human GTL16 cells expressing c-MET xenografted in po dosed CD1 nu/nu mouse assessed as tumor growth inhibition administered bid for 21 days; assay type: functional, organism-based; procedure, shortened: as §2
# [16] = target: T4, Macrophage-stimulating protein receptor; assay: Inhibition of RON (unknown origin) by TR-FRET assay
# [17] = test system: Mus musculus; assay: In vivo inhibition of c-MET phosphorylation at tyrosine Y1349 in human GTL16 cells xenografted in po dosed mouse after 1 hr by Western blotting analysis; assay type: functional, organism-based; conditions: GTL 16, 1 h; procedure, shortened: as §3
# [18] = Volume of distribution at steady state in dog; assay type: ADME, organism-based, Canis lupus familiaris; conditions: in vivo, read-out: Vdss
# [19] = target: Vascular endothelial growth factor receptor 3 (Homo sapiens) (UniProt P35916); assay: Inhibition of FLT4 (unknown origin) relative to control; conditions: concentration not given here; procedure, shortened: as §1
# [20] = target: Hepatocyte growth factor receptor (Homo sapiens) (UniProt P08581); conditions: 1 uM
# [21] = Half life in dog; assay type: ADME, organism-based, Canis lupus familiaris; conditions: in vivo
# [22] = Volume of distribution at steady state in rat; assay type: ADME, organism-based; conditions: in vivo, read-out: Vdss
# [23] = target: Tyrosine-protein kinase Fes/Fps (Homo sapiens) (UniProt P07332); assay: Inhibition of FES (unknown origin) relative to control; conditions: concentration not given here; procedure, shortened: as §1
# [24] = Oral bioavailability in rat; assay type: ADME, organism-based; conditions: in vivo
# [25] = Antitumor activity against human GTL16 cells expressing c-MET xenografted in CD1 nu/nu mouse assessed as tumor growth inhibition at 3 mg/kg, po bid for 21 days relative to control; assay type: functional; conditions: GTL 16, 504 h, read-out: TGI; procedure, shortened: as §2
# [26] = Plasma clearance in dog; assay type: ADME, organism-based, Canis lupus familiaris
# [27] = target: T3, CYP3A4; assay: Time dependent inhibition of CYP3A4 in human liver microsomes using testosterone as substrate at 10 uM preincubated for 30 mins by LC-MS-MS analysis relative to control; assay type: ADME, Microsome; conditions: probe testosterone, read-out: TDI
# Procedure, shortened: (§4)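 CYP3A4 metabolism of testosterone was measured after 0 or 30 min preincubation of enzyme with test article at the indicated concentration. Activity lost via preincubation, relative to the zero-minute control with the same inhibitor, was the end point. 6β-OH testosterone was detected by LC-MS/MS with cortisone as internal standard.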
# [28] = test system: Mus musculus; assay: Toxicity in CD1 nu/nu mouse xenografted with human GLT16 cells assessed as change in body weight relative to control; assay type: organism-based; conditions: in vivo
# [29] = Plasma clearance in rat; assay type: ADME, organism-based
# [30] = target: Fibroblast growth factor receptor 3 (Homo sapiens) (UniProt P22607); assay: Inhibition of FGFR3 (unknown origin) relative to control; conditions: concentration not given here; procedure, shortened: as §1
# [31] = target: T2, Cytochrome P450 3A4; assay: Time dependent inhibition of CYP3A4 in human liver microsomes using testosterone as substrate by LC-MS-MS analysis relative to control; assay type: ADME, Microsome; procedure, shortened: as §4
structure (smiles),measurement,setting,value
Cn1cc(-c2cnc3ccc4ccc(CS(=O)(=O)NCc5ccccn5)cc4c(=O)c3c2)cn1 [MK-8033],TGI,[1],Active
same,inhibition,[2],60%
same,IC50,[3],1700 nM
same,half-life,[4],0.8 h
same,bioavailability,[5],33%
same,TDI,[6],Not Active
same,inhibition in vivo at 10 mg/kg,[7],18%
same,inhibition at 10 µM,[8],31%
same,inhibition in vivo at 30 mg/kg,[9],57%
same,inhibition,[10],> 90%
same,inhibition in vivo at 100 mg/kg,[11],86%
same,IC50,[12],46200 nM
same,IC50,[13],14700 nM
same,inhibition,[14],Active
same,TGI,[15],Dose-dependent effect
same,IC50,[16],7 nM
same,IC50,[17],1300 nM
same,Vd,[18],0.7 L/kg
same,inhibition,[19],60%
same,inhibition,[20],> 90%
same,half-life,[21],3.1 h
same,Vd,[22],0.4 L/kg
same,inhibition,[23],60%
same,bioavailability,[24],35%
same,inhibition in vivo at 3 mg/kg,[25],22%
same,clearance,[26],3.1 mL/min/kg
same,"inhibition at 30 min, 10 µM",[27],16%
same,Activity,[28],Non-toxic
same,clearance,[29],20 mL/min/kg
same,inhibition,[30],60%
Cn1cc(-c2cnc3ccc4ccc(CS(=O)(=O)NCc5cccnn5)cc4c(=O)c3c2)cn1,inhibition at 10 µM,[8],23%
same,"inhibition at 30 min, 10 µM",[27],14%
Cc1nccc(CNS(=O)(=O)Cc2ccc3ccc4ncc(-c5cnn(C)c5)cc4c(=O)c3c2)n1,inhibition at 10 µM,[8],22%
same,"inhibition at 30 min, 10 µM",[27],5%
Cn1cc(-c2cnc3ccc4ccc(CC(N)=O)cc4c(=O)c3c2)cn1,TDI,[31],< 10%
Cn1cc(-c2cnc3ccc4ccc(CS(N)(=O)=O)cc4c(=O)c3c2)cn1,inhibition at 10 µM,[8],0%
same,"inhibition at 30 min, 10 µM",[27],26%
Cn1cc(-c2cnc3ccc4ccc(CS(=O)(=O)NCC5CCCCN5)cc4c(=O)c3c2)cn1 (stereo not drawn),inhibition at 10 µM,[8],29%
same,"inhibition at 30 min, 10 µM",[27],1%
Cn1cc(-c2cnc3ccc4ccc(CS(=O)(=O)NCc5ccccc5Cl)cc4c(=O)c3c2)cn1,inhibition at 10 µM,[8],17%
same,"inhibition at 30 min, 10 µM",[27],0%
Cn1cc(-c2cnc3ccc4ccc(CS(=O)(=O)Nc5ccccc5)cc4c(=O)c3c2)cn1,inhibition at 10 µM,[8],28%
same,"inhibition at 30 min, 10 µM",[27],50%
Cn1cc(-c2cnc3ccc4ccc(CS(=O)(=O)NCc5ccncc5)cc4c(=O)c3c2)cn1,inhibition at 10 µM,[8],97%
Cn1cc(-c2cnc3ccc4ccc(CS(=O)(=O)N[C@@H]5CCCC[C@H]5N)cc4c(=O)c3c2)cn1,inhibition at 10 µM,[8],30%
same,"inhibition at 30 min, 10 µM",[27],30%
Cn1cc(-c2cnc3ccc4ccc(CS(=O)(=O)NCc5cccc[n+]5[O-])cc4c(=O)c3c2)cn1,inhibition at 10 µM,[8],24%
same,"inhibition at 30 min, 10 µM",[27],0%
